We go through 32 compounds from the M2OR odorant receptor database.
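Note: active if original authors judged signal statistically different from baseline.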

The target in one experiment is T1, OR2A7 (Homo sapiens) (UniProt Q96R45).
T1 sequence (whole entry): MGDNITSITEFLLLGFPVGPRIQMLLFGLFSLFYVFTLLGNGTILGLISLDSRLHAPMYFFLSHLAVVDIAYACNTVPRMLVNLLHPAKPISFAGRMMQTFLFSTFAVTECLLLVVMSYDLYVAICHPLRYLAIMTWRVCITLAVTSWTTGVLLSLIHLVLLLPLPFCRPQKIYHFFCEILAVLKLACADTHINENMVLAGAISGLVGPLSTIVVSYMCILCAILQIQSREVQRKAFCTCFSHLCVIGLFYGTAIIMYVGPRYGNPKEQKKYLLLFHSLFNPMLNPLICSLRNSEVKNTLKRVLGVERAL
The following applies: stereoisomer not certain. A digest of the protocol:
(§1)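 Transient luciferase assays in mammalian cell lines were common, though methods varied by source. The values come from published papers and their supplementary material, with extra details from the original authors when needed. Responsive refers to a measured signal the original authors judged statistically different from baseline, and non-responsive (inactive) to the remainder.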
In the case of `CCCCCCCCCCCCCCC(=O)O`, the “odorant receptor agonist call” value was “inactive”. On the same count and under the same terms, the entry for `CC(=O)O` is “inactive”; for `CCCCCCCCCCCC(=O)O` it is “active”. The same measure, in the same setting: to `CCCC(=O)CC` belongs “inactive”.

Take `O=c1ccc2ccccc2o1`: the “odorant receptor agonist call” value was “inactive”. Still for that read-out and setting: to `CCCCCCCCCC(=O)OC` belongs “inactive”. `CCCCCCCCCCCC(=O)OC`: the “odorant receptor agonist call” value was “inactive”.

With `CC(C)(C)c1ccccc1`, the “odorant receptor agonist call” value was “active”.

`Cc1cnc(C)cn1`: the “odorant receptor agonist call” value is “inactive”. Still for that read-out and setting: the entry for `CCC(C)CO` (stereo not drawn) is “inactive”; for `CC(C)=CCCC(C)=CCO` it is “inactive”; for `CCCCCCCCCC(=O)OCC` it is “inactive”.

Take `CCCCCCCCCCCC(=O)OCC`: the “odorant receptor agonist call” value is “inactive”. The same measure, in the same setting: the entry for `CCCCOCC(C)O` (stereo not drawn) is “inactive”; for `CCCCCCCCCCCCCCCC(=O)OC` it is “inactive”; for `CCCCCCCC(=O)OC` it is “inactive”. On the same count and under the same terms, to `CCCCCCCCCCCCCCCCCC(=O)OCC` belongs “inactive”; to `CCCCCCCCCCCCCCCC(=O)[O-].[H+]`, “inactive”.

For the compound `CCCCCCCCCCCCCC(=O)OC`, the “odorant receptor agonist call” value was “inactive”. The same measure, in the same setting: to `CCCCCCCCCCCCCC(=O)OCC` belongs “inactive”; to `CC(C=O)Cc1ccc(C(C)(C)C)cc1` (stereo not drawn), “active”. As for `CC1=CCC2CC1C2(C)C` (stereo not drawn), the “odorant receptor agonist call” value is “active”. On to `CC(CC=O)c1ccccc1` (stereo not drawn), for which the “odorant receptor agonist call” value is “inactive”. The same measure, in the same setting: the entry for `CCCCCCCCCCCCCCCCCC(=O)[O-].[H+]` is “active”; for `CCCCCCCC(=O)OCC` it is “inactive”. Turning to `CCCCCCCC(=O)[O-].[H+]`, the “odorant receptor agonist call” value was “active”.

Take `CCCCC(=O)C(C)=O`: the “odorant receptor agonist call” value is “inactive”.

Another experiment deals with T2, OR2AG1 (Homo sapiens) (UniProt Q9H205).
T2 sequence (whole entry): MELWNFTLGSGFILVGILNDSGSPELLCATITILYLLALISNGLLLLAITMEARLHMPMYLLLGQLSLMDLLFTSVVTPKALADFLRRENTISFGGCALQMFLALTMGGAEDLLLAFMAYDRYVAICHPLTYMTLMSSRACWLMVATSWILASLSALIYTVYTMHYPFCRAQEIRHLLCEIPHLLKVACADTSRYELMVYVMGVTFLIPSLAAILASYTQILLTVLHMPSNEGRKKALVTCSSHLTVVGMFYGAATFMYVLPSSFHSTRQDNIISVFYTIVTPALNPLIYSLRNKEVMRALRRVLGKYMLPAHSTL
The settings on record: stereoisomer not certain. A digest of the protocol: as §1
Turning to `CCCC(C)C1OCC(C)(CCC)CO1` (stereo not drawn), the “odorant receptor agonist call” value is “inactive”. Turning to `CC(C)C1OC(C)(C)OCC1(C)C` (stereo not drawn), the “odorant receptor agonist call” value is “inactive”. The same measure, in the same setting: to `CCCCCOC(=O)CCC` belongs “inactive”.

The target in the next experiment is T3, OR2B11 (Homo sapiens) (UniProt Q5JQS5).
T3 sequence (whole entry): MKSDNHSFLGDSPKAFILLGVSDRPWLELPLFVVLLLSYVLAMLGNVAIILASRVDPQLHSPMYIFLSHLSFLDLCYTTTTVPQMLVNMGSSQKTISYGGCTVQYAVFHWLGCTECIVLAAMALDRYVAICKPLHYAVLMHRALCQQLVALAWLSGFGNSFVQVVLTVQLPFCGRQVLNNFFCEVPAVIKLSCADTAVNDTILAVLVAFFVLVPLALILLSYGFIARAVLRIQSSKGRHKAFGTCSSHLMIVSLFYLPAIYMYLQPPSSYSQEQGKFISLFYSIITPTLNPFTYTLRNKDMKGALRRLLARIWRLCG
The settings on record: stereoisomer not certain. A digest of the protocol: as §1
On to `O=c1ccc2ccccc2o1`, for which the “odorant receptor agonist call” value was “active”. On the same count and under the same terms, the entry for `C1CCC(SSC2CCCCC2)CC1` is “active”. Still for that read-out and setting: to `c1coc(CSSCc2ccco2)c1` belongs “active”.
